Screens from PubChem BioAssay.
XBP1 UPR activ = adaptive UPR (XBP1) activation; CHO-XBP1 luciferase reporter, IRE1-XBP1 UPR activation, luminescence; percent of tunicamycin response, DMSO as zero; activation, % at 20 µM; hit rate 0.33% among 330,000;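 active = versus positive control, 20 µM dose yields 30% or more activation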;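 note: 100% = tunicamycin at 10 µg/mL and 0% = DMSO only wells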
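incubation = overnight seeding at 37 °C, 6 h compound treatment at 37 °C | assay system = CHO-XBP1 cells stably carrying IRE1-XBP1-driven luciferase reporter | input = 1000 cells per well | detection = luciferase luminescence | dosing = single point, 20 µM final compound, 1% DMSO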
MDM2 E3 inh = inhibitors of human Mdm2 E3 ubiquitin ligase; cell-based MDM2 ubiquitination luciferase reporter, 2 h; 0 = plate control, 100 = twice control, blank-subtracted; signal enhancement, % at 5 µM; hit rate 0.11% among 210,000; Q00987; AID 1230;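 active = signal enhancement of 30% or more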;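 note: luminescence tracks abundance of the self-degrading MDM2-luciferase fusion protein; higher signal means inhibition of MDM2 E3 ligase activity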
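System: stable MDM2–luciferase fusion reporter cells / Input: 2000 cells seeded into each well / Schedule: 4 h settle plus 2 h compound, 37 °C / Compound: single-point 5 µM / Buffer or medium: cells held in DMEM / Benchmarks: control and blank well means / Evaluation: percent signal gain over controls, blank-subtracted / Measured by: luciferase luminescence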
Beta2AR agonist = activates human beta-2 adrenergic receptor causing internalization | AID 504454 | hit rate 0.43% among 340,000 | P07550 | response, % (no concentration beside the values) | Am2.2-beta2AR cells, FAP receptor internalization, flow cytometry;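 active = response above a set limit, near 3 SD of response in nonfluorescent compounds, cut at about 42% in these data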
Target sequence (P07550 whole entry, looked up): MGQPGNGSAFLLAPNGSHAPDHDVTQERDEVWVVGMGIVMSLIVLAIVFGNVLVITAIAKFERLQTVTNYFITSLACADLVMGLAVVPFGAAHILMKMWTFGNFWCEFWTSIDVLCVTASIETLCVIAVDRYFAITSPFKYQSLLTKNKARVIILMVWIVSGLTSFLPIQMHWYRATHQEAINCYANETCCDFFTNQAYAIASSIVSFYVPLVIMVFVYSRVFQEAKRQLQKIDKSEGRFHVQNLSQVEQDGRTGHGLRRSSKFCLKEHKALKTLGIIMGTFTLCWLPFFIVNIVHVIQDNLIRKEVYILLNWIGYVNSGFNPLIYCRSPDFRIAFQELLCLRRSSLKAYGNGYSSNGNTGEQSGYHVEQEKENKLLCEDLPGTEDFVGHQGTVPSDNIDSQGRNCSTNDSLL
UPR CHOP act = activators of apoptotic arm of unfolded protein response (CHOP) | CHO-CHOP luciferase reporter, UPR activation, luminescence; percent of tunicamycin response over DMSO baseline | activation, % at 10 µM | hit rate 0.34% among 330,000 | AID 449763;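 active = at 10 µM dose, activation of 40% or more, normalized to positive control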;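 note: 100% = tunicamycin at 10 µg/mL and 0% = DMSO alone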
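Dosing – one dose, 10 µM in 0.5% DMSO · System – CHO-CHOP cells, stable luciferase reporter of PERK-eIF2a-CHOP signalling · Input – 500 cells/well · Control set – tunicamycin 10 µg/mL final as positive, DMSO-only wells as negative · Timing – 6 h compound treatment, 37 °C · Measure – % activation vs tunicamycin · Technique – luminescence read with Steady-Glo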
Dynein cargo inh = dynein cargo transport inhibition; 3617.4 mouse cells, GR-EGFP nuclear translocation imaging; test concentration mostly 20 µM; stimulated with dexamethasone, 1 µM; active compounds read low; z-score, hits read low; hit rate 0.47% among 220,000; AID 1381;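 active = plate z-score of nuclear minus cytoplasmic receptor signal below a set negative limit, without overly bright fluorescence or cell loss, cut at about -3.5 in these data, passing the limit was not always enough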;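 note: z-score of nuclear minus cytoplasmic ring GR-EGFP intensity difference per well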
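medium = tetracycline-free induction medium containing charcoal-stripped FBS | probe or stimulus = dexamethasone, 1.0 µM final | timing = 48 h induction, then 1 h compound, then 30 min agonist, 37 °C | detection = automated 10x imaging of fixed Hoechst-stained cells | read-out basis = nuclear versus cytoplasmic GR-EGFP signal, averaged per well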
Mdm2 MdmX PPI = inhibitors of human Mdm2/MdmX interaction; inhibition, % at 8 µM; hit rate 3% among 330,000; SaOS-2 split-luciferase Mdm2/MdmX complementation, luminescence; O15151+Q00987;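 active = inhibition of at least 50% at 8 µM in the primary screen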
Mdm2 MdmX conf = confirmation of human Mdm2/MdmX interaction inhibitors; shares compounds with Mdm2 MdmX PPI; Mdm2-MdmX binding, luminescent assay; inhibition, % at 8 µM; hit rate 55% among 10,000; AID 489028; in the data active = inhibition above about 40%
FLuc counter = inhibits full-length luciferase, flagging false Mdm2/MdmX hits. hit rate 77% among 6,200. AID 504607. shares compounds with Mdm2 MdmX PPI. inhibition, % at 8 µM. SaOS-2 full-length luciferase counterscreen, luminescence;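 active = mean inhibition at 8 µM reaching about 37%, which flags the compound as non-specific, limit read from the data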;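 note: p53-null SaOS-2 cells with luciferase driven by a doxycycline-inducible promoter; compound on cells about two nights before reading with doxycycline added after day one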
* marks the source's active call; other numbers are inactive results; nt = no result given. Hits are enriched below; roughly 3.7% of the tested compounds scored in any of these assays.

SMILES	XBP1 UPR activ	MDM2 E3 inh	Beta2AR agonist	UPR CHOP act	Dynein cargo inh	Mdm2 MdmX PPI	Mdm2 MdmX conf	FLuc counter
Cc1cc(-c2n[nH]c(=S)n2Cc2ccco2)n(C)n1	0	-9	4	-1	0.13	62*	11	nt
COc1ccc(/C(N)=N/OC(=O)c2ccc(OC)c([N+](=O)[O-])c2)cc1OC	2	-20	16	-1	0.23	71*	31	nt
Cc1cc(OCC(=O)Nc2nnc(C3CC3)s2)ccc1C(C)C	-4	nt	4	-1	nt	-4	nt	nt
Cc1cc2nc(-c3ccc(SCC(=O)N4CCc5ccccc54)nc3)[nH]c2cc1C	10	-31	5	6	-0.99	98*	42*	65*
CN(/N=C/c1cc(Cl)cc(Cl)c1O)c1c(Cl)cccc1[N+](=O)[O-]	-3	-9	16	1	0.59	13	nt	nt
CN(C)S(=O)(=O)c1cccc(NC(=O)c2sccc2-c2ccccc2)c1	-3	nt	1	-1	nt	31	nt	nt
COC(=O)c1sc2nc(SCc3ccccc3C)n(N)c(=O)c2c1C	13	-2	-14	2	1.1	35	nt	nt
Cc1cc(-c2ccccc2)nc2cc(C(=O)N(Cc3ccccc3)Cc3ccccc3)nn12	10	5	-1	0	-0.11	51*	1	nt
COC(=O)c1c(C)[nH]c(C(=O)CSc2ncnc3sc(-c4ccccc4)cc23)c1C	10	-10	-3	0	-0.12	67*	13	nt
CCOC(=O)N1CCN(C(=O)c2ccc(Cn3c(=S)[nH]c4cc5c(cc4c3=O)OCO5)cc2)CC1	8	-16	7	0	-0.69	27	nt	nt
O=C(CC1C[C@H](C(=O)N2CCOCC2)[C@@]2(CCC3CCCC3)c3[nH]c4ccccc4c3CCN2C1=O)NCc1cccc(C(F)(F)F)c1 (stereo partly specified)	nt	nt	17	nt	nt	nt	nt	nt
CCC(=O)Nc1ccc(SC#N)cc1C	2	-16	16	2	-1	34	nt	nt
COc1cc(C(=O)ON=C2C3CC4CC(C3)CC2C4)cc(OC)c1OC	1	nt	15	3	nt	95*	27	nt
O=C(c1ccco1)N1CCCC(c2nc3c(nnn3Cc3ccccc3)c(=O)[nH]2)C1 (stereo unspecified)	-5	nt	8	1	nt	20	nt	nt
CCOC(=O)c1ccc(NC(=O)Nc2cccc(C)n2)cc1	9	-87	7	4	0.26	57*	-10	nt
COc1cc(/C=C/C(=O)OCC(=O)c2ccc(S(=O)(=O)N3CCCCC3)cc2)cc(OC)c1OC	-3	nt	0	1	nt	56*	34	nt
CC(=O)Nc1ccc(NC(=O)CSc2nc3[nH]ncc3c(=O)n2-c2ccccc2)cc1	-3	nt	1	2	nt	-3	nt	nt
Cc1cc([N+](=O)[O-])cc(/C=N\NC(=O)C2COc3ccccc3O2)c1O (stereo unspecified)	0	0	-3	0	-0.56	52*	40*	28
COc1ccc(CCN2C(=NC(C)=O)SC3CS(=O)(=O)CC32)cc1OC (stereo unspecified)	2	6	1	-1	-0.33	4	nt	nt
CN(C)CC(CCCCC(CN(C)C)C(=O)c1ccccc1)C(=O)c1ccccc1 (stereo unspecified)	-1	-18	13	0	0.16	56*	43*	54*
CCOC(=O)Cn1cc(/C=C/[N+](=O)[O-])c2ccccc21	-3	-2	22	1	0.078	-9	nt	nt
Cc1nc(Oc2ccccc2)c2ccccc2n1	-1	-3	3	-1	-0.66	-1	nt	nt
Cc1ccsc1C(=O)N(C)C1CCS(=O)(=O)C1 (stereo unspecified)	0	nt	-1	2	nt	-10	nt	nt
